Assay results as given in ChEMBL document CHEMBL2311282, “Asymmetric synthesis and anti-protozoal activity of the 8,4'-oxyneolignans virolin, surinamensin and analogues” (Eur J Med Chem, 2013).
In brackets after ≈: the same amount, converted by molar mass.

How the values were obtained:
Leishmania donovani = experiment: Anti-protozoal activity against Leishmania donovani MHOM-ET-67/L82 amastigotes after 72 hrs by Alamar blue assay; format: functional, organism-based; conditions: MHOM-ET-67/L82, 72 h
[1] = Toxicity against rat L6 cells after 72 hrs by Alamar blue assay; format: cell-based
Outline: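 Cytotoxicity was measured on the L6 rat skeletal myoblast cell line, with podophyllotoxin as the positive control.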

Plasmodium falciparum = experiment: Anti-protozoal activity against Plasmodium falciparum K1 IEF stage after 72 hrs by [3H]hypoxanthine incorporation assay; format: functional, organism-based
Outline: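 P. falciparum K1 strain was tested at the IEF stage, with chloroquine as the positive control.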

Row | SMILES | IC50 (Plasmodium falciparum) | IC50 (Leishmania donovani) | IC50 at 72 h [1]
1 | COCO[C@H](c1ccc(OC)c(OC)c1)[C@@H](C)Oc1ccc(Br)cc1OC | 49.3 µg/mL (≈ 112 µM) | 60.3 µg/mL (≈ 137 µM) | 50.6 µg/mL (≈ 115 µM)
2 | COc1cc(-c2ccccc2)ccc1O[C@H](C)[C@@H](O)c1ccccc1 | 5.99 µg/mL (≈ 17.9 µM) | 2.48 µg/mL (≈ 7.42 µM) | 11.2 µg/mL (≈ 33.5 µM)
3 | COc1cc(Br)ccc1O[C@H](C)[C@@H](O)c1cc(OC)c(OC)c(OC)c1 | 8.47 µg/mL (≈ 19.8 µM) | 11.3 µg/mL (≈ 26.4 µM) | 20.3 µg/mL (≈ 47.5 µM)
4 | COc1cc(Br)ccc1O[C@H](C)[C@H](O)c1ccc2c(c1)OCO2 | 10.8 µg/mL (≈ 28.3 µM) | 9.2 µg/mL (≈ 24.1 µM) | 48.2 µg/mL (≈ 126 µM)
5 | COc1ccc([C@@H](O)[C@@H](C)Oc2ccc(Br)cc2OC)cc1OC | 2.5 µg/mL (≈ 6.29 µM) | 10.8 µg/mL (≈ 27.2 µM) | 20.9 µg/mL (≈ 52.6 µM)
6 | COc1ccc(C(=O)[C@@H](C)Oc2ccc(Br)cc2OC)cc1OC | 3.12 µg/mL (≈ 7.89 µM) | 12.1 µg/mL (≈ 30.6 µM) | 41.6 µg/mL (≈ 105 µM)
7 | CCCCCCCCCCCCCCCCOP(=O)([O-])OCC[N+](C)(C)C [MILTEFOSINE] | – | 0.144 µg/mL (≈ 0.353 µM) | –
8 | C/C=C/c1ccc(O[C@H](C)[C@@H](O)c2ccc(OC)c(OC)c2)c(OC)c1 | 1.71 µg/mL (≈ 4.77 µM) | 10.6 µg/mL (≈ 29.6 µM) | 13.2 µg/mL (≈ 36.8 µM)
9 | C/C=C/c1ccc(O[C@H](C)[C@H](O)c2ccc3c(c2)OCO3)c(OC)c1 | 1.73 µg/mL (≈ 5.05 µM) | 10.2 µg/mL (≈ 29.8 µM) | 14.7 µg/mL (≈ 42.9 µM)
10 | C/C=C/c1ccc(O[C@H](C)[C@@H](O)c2ccc(OC)cc2)c(OC)c1 | 1.33 µg/mL (≈ 4.05 µM) | 5.54 µg/mL (≈ 16.9 µM) | 15.5 µg/mL (≈ 47.2 µM)

Now from value to compound, other results behind:

Row | IC50 (Plasmodium falciparum) | SMILES | IC50 (Leishmania donovani) | IC50 at 72 h [1]
11 | 3.23 µg/mL (≈ 10.8 µM) | C/C=C/c1ccc(O[C@H](C)[C@@H](O)c2ccccc2)c(OC)c1 | 2.29 µg/mL (≈ 7.67 µM) | 11.9 µg/mL (≈ 39.9 µM)
12 | 4.31 µg/mL (≈ 11.7 µM) | COc1ccc([C@H](O)[C@@H](C)Oc2ccc(Br)cc2OC)cc1 | 4.79 µg/mL (≈ 13 µM) | 13.5 µg/mL (≈ 36.8 µM)
13 | 0.54 µg/mL (≈ 1.69 µM) | CCN(CC)CCCC(C)Nc1ccnc2cc(Cl)ccc12 (stereo unspecified) [CHLOROQUINE] | – | –
14 | 4.59 µg/mL (≈ 13.4 µM) | C/C=C/c1ccc(O[C@H](C)[C@@H](O)c2ccc3c(c2)OCO3)c(OC)c1 | 6.82 µg/mL (≈ 19.9 µM) | 15.3 µg/mL (≈ 44.7 µM)
15 | 47.3 µg/mL (≈ 138 µM) | C/C=C/c1ccc(O[C@H](C)[C@@H](OCOC)c2ccccc2)c(OC)c1 | 52.5 µg/mL (≈ 153 µM) | 52.3 µg/mL (≈ 153 µM)
